Data taken from ChEMBL document CHEMBL1811868, “Structure-activity relationship of 2-hydroxy-2-aryl-2,3-dihydro-imidazo[1,2-a]pyrimidinium salts and 2N-substituted 4(5)-aryl-2-amino-1H-imidazoles as inhibitors of biofilm formation by Salmonella Typhimurium and Pseudomonas aeruginosa” (Bioorg Med Chem, 2011).
Activity calls are given as the source filed them.

Assays:
Salmonella typhimurium [1] = test: Antimicrobial activity against Salmonella Typhimurium ATCC 14028 assessed as inhibition of biofilm formation after 24 hrs by spectrophotometry; assay type: functional, organism-based, Salmonella enterica subsp. enterica serovar Typhimurium; conditions: Salmonella enterica, ATCC 14028, 24 h
In short: (§1)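 Static peg-lid biofilm prevention assay. Twofold serial dilutions in TSB diluted 1/20, 2–3 repeats per compound. Overnight S. Typhimurium ATCC14028 (LB-grown) or P. aeruginosa PA14 (TSB-grown) cultures were diluted 1:100, giving ~10^6 cells/well, then incubated 24 h at 25 °C without shaking. Pegs were PBS-washed, stained 30 min with 0.1% crystal violet, extracted with 30% acetic acid and read at OD570. IC50 was fitted from the concentration gradient.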

Pseudomonas aeruginosa [2] = test: Antimicrobial activity against Pseudomonas aeruginosa PA14 assessed as inhibition of biofilm formation at 25 to 50 uM after 24 hrs by spectrophotometry; assay type: functional; in short: as §1
Pseudomonas aeruginosa [3] = test: Antimicrobial activity against Pseudomonas aeruginosa PA14 assessed as inhibition of biofilm formation after 24 hrs by spectrophotometry; assay type: functional, organism-based; conditions: PA14, 24 h; in short: as §1
Pseudomonas aeruginosa [4] = test: Antimicrobial activity against Pseudomonas aeruginosa PA14 assessed as inhibition of planktonic cell growth at 20 uM after 24 hrs by […]; assay type: functional, organism-based
In short: (§2)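 Planktonic growth was followed by Bioscreen growth curves, not by crystal violet. Overnight cultures were diluted 1:200 in TSB 1/20 and received compound serially diluted in DMSO or EtOH, in triplicate, with solvent controls. Plates were shaken at 25 °C for at least 24 h, reading A600 every 15 min.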

Pseudomonas aeruginosa [5] = test: Antimicrobial activity against Pseudomonas aeruginosa PA14 assessed as inhibition of planktonic cell growth at IC50 after 24 hrs by […]; assay type: functional, organism-based; in short: as §2
Salmonella typhimurium [6] = test: Antimicrobial activity against Salmonella Typhimurium ATCC 14028 assessed as inhibition of planktonic cell growth at 20 uM after 24 hrs by […]; assay type: functional, organism-based; conditions: Salmonella enterica subsp. enterica serovar Typhimurium; in short: as §2
Salmonella typhimurium [7] = test: Antimicrobial activity against Salmonella Typhimurium ATCC 14028 assessed as inhibition of planktonic cell growth at IC50 after 24 hrs by […]; assay type: functional, organism-based; conditions: Salmonella enterica subsp. enterica serovar Typhimurium; in short: as §2
Salmonella typhimurium [8] = test: Antimicrobial activity against Salmonella Typhimurium ATCC 14028 assessed as inhibition of planktonic cell growth at 80 uM after 24 hrs by […]; assay type: functional, organism-based; conditions: Salmonella enterica subsp. enterica serovar Typhimurium; in short: as §2
Pseudomonas aeruginosa [9] = test: Antimicrobial activity against Pseudomonas aeruginosa PA14 assessed as inhibition of planktonic cell growth at 80 uM after 24 hrs by […]; assay type: functional, organism-based; in short: as §2
Salmonella typhimurium [10] = test: Antimicrobial activity against Salmonella Typhimurium ATCC 14028 assessed as inhibition of planktonic cell growth at 40 uM after 24 hrs by […]; assay type: functional, organism-based; conditions: Salmonella enterica subsp. enterica serovar Typhimurium; in short: as §2
Pseudomonas aeruginosa [11] = test: Antimicrobial activity against Pseudomonas aeruginosa PA14 assessed as inhibition of planktonic cell growth at 5 uM after 24 hrs by […]; assay type: functional, organism-based; in short: as §2
Pseudomonas aeruginosa [12] = test: Antimicrobial activity against Pseudomonas aeruginosa PA14 assessed as inhibition of planktonic cell growth at 40 uM after 24 hrs by […]; assay type: functional, organism-based; in short: as §2

Row | SMILES | IC50 (Salmonella typhimurium [1]) [µM] | growth inhibition (GI) (Pseudomonas aeruginosa [2]) [%] | IC50 (Pseudomonas aeruginosa [3]) [µM] | growth inhibition (GI) (Pseudomonas aeruginosa [4]) | growth inhibition (GI) (Pseudomonas aeruginosa [5]) | growth inhibition (GI) (Salmonella typhimurium [6]) | growth inhibition (GI) (Salmonella typhimurium [7]) | growth inhibition (GI) (Salmonella typhimurium [8]) | growth inhibition (GI) (Pseudomonas aeruginosa [9]) | growth inhibition (GI) (Salmonella typhimurium [10]) | growth inhibition (GI) (Pseudomonas aeruginosa [11]) | growth inhibition (GI) (Pseudomonas aeruginosa [12])
1 | CCCCCCCCCCCN1c2nccc[n+]2C[C@@]1(O)c1ccc(Cl)cc1.[Br-] | 61.9 | > 25 | > 800 |  |  |  |  |  |  |  |  | 
2 | Brc1ccc(-c2cnc(NC3CCCC3)[nH]2)cc1 | 12.1 |  | 7.2 | inactive | inactive | inactive | inactive |  |  |  |  | 
3 | O[C@@]1(c2ccc(Cl)cc2)C[n+]2cccnc2N1C1CCCCC1 | 33 |  | 16.4 |  | inactive |  | Active | Active | Active |  |  | 
4 | O[C@@]1(c2ccc(Cl)cc2)C[n+]2cccnc2N1C1CCCC1 | 41.8 |  | 41.9 |  | Active |  | Active | Active | Active |  |  | 
5 | CCCCCCCCCCCCN1c2nccc[n+]2C[C@@]1(O)c1ccccc1.[Br-] | 27.5 | > 25 | > 800 |  |  |  | Active |  |  | Active |  | 
6 | O=[N+]([O-])c1ccc(-c2cnc(NC3CCCC3)[nH]2)cc1 | 11.8 |  | 20.2 |  | inactive | inactive | inactive |  |  |  |  | 
7 | CC(C)CNc1ncc(-c2ccc(Br)cc2)[nH]1 | 2.9 |  | 1.2 |  | inactive | inactive | inactive |  |  | Active | inactive | 
8 | O[C@@]1(c2ccccc2)C[n+]2cccnc2N1C1CCCCCCC1 | 58.4 |  | 48.6 |  | Active |  | Active | Active | Active |  |  | 
9 | CCCCNc1ncc(-c2ccc(Br)cc2)[nH]1 | 7.1 |  | 9.8 | inactive | inactive | inactive | inactive |  |  |  |  | 
10 | CCCCCCCCCCCN1c2nccc[n+]2C[C@@]1(O)c1ccccc1.[Br-] | 24.6 | > 25 | > 800 |  |  |  | Active |  |  | Active |  | 
11 | COc1ccc(-c2cnc(NC3CCCCC3)[nH]2)cc1 | 378 |  | 54.8 |  | inactive |  |  |  | inactive |  |  | 
12 | CC(C)CNc1ncc(-c2ccc(Cl)cc2)[nH]1 | 2 |  | 0.9 |  | inactive | inactive | inactive |  |  | Active | inactive | 
13 | CCCCCCCCCCCCCN1c2nccc[n+]2C[C@@]1(O)c1ccccc1.[Br-] | 81.6 | > 25 | > 800 |  |  |  |  |  |  |  |  | 
14 | CCCCNc1ncc(-c2ccc(F)cc2)[nH]1 | 15.5 |  | 10.8 |  | inactive |  | inactive | inactive |  |  |  | inactive
15 | CCCCCCCCNc1ncc(-c2ccc(S(C)(=O)=O)cc2)[nH]1 | 41.8 |  | 3.1 | inactive | inactive |  | inactive | inactive |  |  |  | 
16 | CCCNc1ncc(-c2ccc(Cl)c(Cl)c2)[nH]1 | 10.9 |  | 27.7 |  |  | inactive | inactive |  |  |  |  | 
17 | CSc1ccc(-c2cnc(NC3CCCCC3)[nH]2)cc1 | 191 |  | 15.8 | inactive | inactive |  |  |  |  |  |  | 
18 | O[C@@]1(c2ccc(Cl)cc2)C[n+]2cccnc2N1C1CCCCCC1 | 27.9 |  | 76.2 |  | Active |  | Active |  | Active |  |  | 
19 | CC(C)CNc1ncc(-c2ccccc2)[nH]1 | 4.9 |  | 1.2 |  | inactive |  | inactive |  |  | inactive | inactive | 
20 | CCCCCNc1ncc(-c2ccc(Cl)c(Cl)c2)[nH]1 | 2.2 |  | 0.7 |  | inactive |  |  |  |  |  | inactive | 
21 | Clc1ccc(-c2cnc(NC3CCCC3)[nH]2)cc1Cl | 5.7 |  | 7.9 |  | inactive | inactive | inactive |  |  |  |  | inactive
22 | CCCCCCCCNc1ncc(-c2cccc(Br)c2)[nH]1 | 44.6 |  | > 800 |  |  |  | inactive | inactive |  |  |  | 
23 | CCCCNc1ncc(-c2ccc(OC)cc2)[nH]1 | 52.6 |  | 46.3 |  | inactive |  | inactive | inactive | inactive |  |  | 
24 | c1ccc(-c2cnc(NC3CCCC3)[nH]2)cc1 | 52.9 |  | 33.8 |  | inactive |  | inactive | inactive |  |  |  | inactive
25 | CCCCCNc1ncc(-c2ccc(Br)cc2)[nH]1 | 3.1 |  | 10.2 | inactive | inactive | Active | inactive |  |  | Active |  | 
26 | CCCCCCCCCCCCCCN1c2nccc[n+]2C[C@@]1(O)c1ccccc1.[Br-] | 180 | > 25 | > 800 |  |  |  |  |  |  |  |  | 
27 | CCCCCCCCNc1ncc(-c2ccc([N+](=O)[O-])cc2)[nH]1 | 10.9 |  | 25 |  |  |  | inactive | inactive |  |  |  | 
28 | Nc1ncc(-c2ccc(Cl)cc2)[nH]1 |  |  |  |  | inactive |  | inactive |  |  | inactive | inactive | 
29 | O[C@@]1(c2ccccc2)C[n+]2cccnc2N1C1CCCCC1 | 139 |  | 22.4 |  | inactive |  | Active |  | Active |  |  | 
